Source: ChEMBL document CHEMBL3763081, “Synthesis, evaluation and structure-activity relationship of new 3-carboxamide coumarins as FXIIa inhibitors” (Eur J Med Chem, 2016)
Values after ≈ are worked out from the molar mass of the structure shown.

What was measured:
[1] = Solubility of compound at pH 6.5; format: physicochemical; details: buffer
[2] = molecular target: T1, Coagulation factor XII (Homo sapiens) (UniProt P00748); assay: Inhibition of human factor 12a using S-2302 as substrate assessed as para-nitroaniline release at 50 uM preincubated for 10 mins followed by substrate addition measured after 30 mins by HPLC-UV analysis
T1 sequence (whole entry): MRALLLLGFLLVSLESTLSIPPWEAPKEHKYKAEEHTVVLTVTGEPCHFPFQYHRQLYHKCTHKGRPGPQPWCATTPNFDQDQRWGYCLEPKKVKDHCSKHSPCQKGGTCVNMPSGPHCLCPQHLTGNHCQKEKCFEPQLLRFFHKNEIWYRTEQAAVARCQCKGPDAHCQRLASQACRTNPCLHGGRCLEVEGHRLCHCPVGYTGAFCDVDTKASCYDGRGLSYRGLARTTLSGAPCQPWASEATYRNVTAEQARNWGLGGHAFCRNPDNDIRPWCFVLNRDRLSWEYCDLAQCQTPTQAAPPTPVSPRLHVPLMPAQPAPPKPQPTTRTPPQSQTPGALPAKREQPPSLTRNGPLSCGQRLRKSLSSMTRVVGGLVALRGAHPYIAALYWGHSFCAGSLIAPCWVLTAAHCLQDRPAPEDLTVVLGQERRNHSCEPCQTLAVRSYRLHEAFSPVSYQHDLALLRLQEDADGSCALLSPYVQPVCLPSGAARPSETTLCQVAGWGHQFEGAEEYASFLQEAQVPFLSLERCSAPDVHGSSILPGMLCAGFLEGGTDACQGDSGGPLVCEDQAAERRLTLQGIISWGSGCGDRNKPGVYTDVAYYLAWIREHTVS
Procedure, shortened: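 Human FXIIa 145 nM in 0.5 mM Tris-Imidazole, 0.15 M NaCl, pH 7.9, preincubated 10 min at 25 C with compound (DMSO). S-2302 (2.5 mM) added and hydrolysis run 30 min, then stopped with 10% acetic acid. Wells diluted 1:1 in acetonitrile. Released p-NA quantified by C18 HPLC-UV at 375 nm (AUC). % inhibition = [1-(AUCdrug/AUCvehicle)]*100.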

[3] = molecular target: Prothrombin (Homo sapiens) (UniProt P00734); assay: Inhibition of human thrombin using S-2238 as substrate at 100 uM preincubated for 10 mins followed by substrate addition measured for 5 mins by microplate reader analysis
Procedure, shortened: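 Compound (DMSO) preincubated 10 min at 25 C, then S-2238 (2.5 mM). OD405 monitored continuously for 5 min. Slope-based % inhibition against vehicle control.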

[4] = molecular target: T2, Coagulation factor XII (Homo sapiens, UniProt P00748); assay: Inhibition of human factor 12a using S-2302 as substrate assessed as para-nitroaniline release preincubated for 10 mins followed by substrate addition measured after 30 mins by HPLC-UV analysis
T2 sequence (P00748 whole entry): T1 sequence (whole entry)
Procedure, shortened: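 FXIIa IC50 assay. Human enzyme 145 nM in Tris-Imidazole/NaCl buffer, pH 7.9, 10 min at 25 C with compound, then S-2302 (2.5 mM) for 30 min and acetic acid stop. p-NA AUC measured by HPLC-UV at 375 nm. Nine concentrations from 100 nM upward, in duplicate. Sigmoid fit of % inhibition vs log concentration by non-linear regression; values reported as mean with 95% CI.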

[5] = molecular target: Plasma kallikrein (Homo sapiens) (UniProt P03952); assay: Inhibition of human plasma kallikrein using S-2302 as substrate at 100 uM preincubated for 10 mins followed by substrate addition measured for 5 mins by microplate reader analysis; format: cell-free
Procedure, shortened: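 Human plasma kallikrein 50 nM in 0.05 M Tris-HCl, 0.5 mM EDTA, 0.05% Tween 20, 0.15 M NaCl, pH 7.4. 10 min preincubation with compound at 25 C, then S-2302 (4 mM). OD405 read continuously for 5 min. % inhibition = [1-(slope inhibitor/slope vehicle)]*100.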

[6] = molecular target: T3, Coagulation factor VII (Homo sapiens) (UniProt P08709); assay: Inhibition of human factor 7a using chromozymt-PA as substrate at 100 uM preincubated for 10 mins followed by substrate addition measured for 10 mins by microplate reader analysis
T3 sequence (whole entry): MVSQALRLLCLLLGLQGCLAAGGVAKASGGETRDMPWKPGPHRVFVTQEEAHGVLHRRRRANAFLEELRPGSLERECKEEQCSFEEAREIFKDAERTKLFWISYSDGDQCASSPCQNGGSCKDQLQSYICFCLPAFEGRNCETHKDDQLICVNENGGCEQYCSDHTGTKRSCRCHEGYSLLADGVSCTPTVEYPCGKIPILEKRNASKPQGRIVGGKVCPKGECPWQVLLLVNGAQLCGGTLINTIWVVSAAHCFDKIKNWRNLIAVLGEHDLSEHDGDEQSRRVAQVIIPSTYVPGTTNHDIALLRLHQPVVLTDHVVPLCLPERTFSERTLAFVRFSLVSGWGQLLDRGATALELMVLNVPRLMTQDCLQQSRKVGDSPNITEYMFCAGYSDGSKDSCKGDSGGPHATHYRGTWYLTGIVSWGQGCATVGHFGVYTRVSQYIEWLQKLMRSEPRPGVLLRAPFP
Procedure, shortened: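 Compound preincubated 10 min at 25 C. Chromozym t-PA (5 mM) added and OD405 monitored continuously for 10 min. Inhibition from slope ratio against vehicle.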

[7] = molecular target: Coagulation factor X (Homo sapiens) (UniProt P00742); assay: Inhibition of human factor 10a using S-2765 as substrate at 100 uM preincubated for 10 mins followed by substrate addition measured for 5 mins by microplate reader analysis
Procedure, shortened: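 Compound added from DMSO and held with enzyme 10 min at 25 C. S-2765 (1 mM) then added and OD405 followed continuously for 5 min. % inhibition = [1-(slope inhibitor/slope vehicle)]*100.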

Chain of Plasma kallikrein (Homo sapiens) (P03952 20-390 limits assumed): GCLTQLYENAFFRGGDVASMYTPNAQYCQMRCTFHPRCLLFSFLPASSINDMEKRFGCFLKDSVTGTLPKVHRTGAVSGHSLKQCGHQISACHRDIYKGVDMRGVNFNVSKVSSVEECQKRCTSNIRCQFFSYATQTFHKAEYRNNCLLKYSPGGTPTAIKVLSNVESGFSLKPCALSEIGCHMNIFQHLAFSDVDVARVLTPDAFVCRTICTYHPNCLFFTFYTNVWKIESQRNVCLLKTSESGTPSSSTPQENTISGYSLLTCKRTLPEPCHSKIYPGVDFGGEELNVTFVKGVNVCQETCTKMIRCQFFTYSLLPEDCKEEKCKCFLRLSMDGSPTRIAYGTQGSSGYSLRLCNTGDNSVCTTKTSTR
Chain of Plasma kallikrein (Homo sapiens) (P03952 391-638 limits assumed): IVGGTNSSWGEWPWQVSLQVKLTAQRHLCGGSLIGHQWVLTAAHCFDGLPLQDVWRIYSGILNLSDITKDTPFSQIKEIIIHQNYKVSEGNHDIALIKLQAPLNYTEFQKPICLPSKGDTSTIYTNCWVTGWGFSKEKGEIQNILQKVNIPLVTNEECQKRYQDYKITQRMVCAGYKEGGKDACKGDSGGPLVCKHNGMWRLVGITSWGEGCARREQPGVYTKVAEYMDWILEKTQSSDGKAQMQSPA
Chain of Coagulation factor X (Homo sapiens) (P00742 41-179 limits assumed): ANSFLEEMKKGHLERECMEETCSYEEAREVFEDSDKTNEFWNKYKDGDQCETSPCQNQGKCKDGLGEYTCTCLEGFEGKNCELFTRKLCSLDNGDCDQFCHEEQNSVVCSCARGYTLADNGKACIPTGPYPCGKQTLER
Chain of Coagulation factor X (Homo sapiens) (P00742 235-488 limits assumed): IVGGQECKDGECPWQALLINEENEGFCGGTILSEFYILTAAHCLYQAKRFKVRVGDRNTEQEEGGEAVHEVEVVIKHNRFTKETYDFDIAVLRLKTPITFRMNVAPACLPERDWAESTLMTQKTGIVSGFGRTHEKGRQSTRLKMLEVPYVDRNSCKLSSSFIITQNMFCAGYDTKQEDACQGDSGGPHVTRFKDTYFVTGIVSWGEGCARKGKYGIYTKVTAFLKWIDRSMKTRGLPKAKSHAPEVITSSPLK

SMILES | solubility [1] [µg/mL] | inhibition [2] [%] | inhibition [3] [%] | IC50 [4] [µM] | inhibition [5] [%] | inhibition [6] [%] | inhibition [7] [%]
O=C(NCCN1CCOCC1)c1cc2cc(Cl)cc(Cl)c2oc1=O | 400 (≈ 1080 µM) | 20 |  |  |  |  | 
O=C(Nc1ccc(Cl)cc1O)c1cc2cc(Cl)cc(Br)c2oc1=O | 0.11 (≈ 0.256 µM) | 99 | < 10 | 8 | < 10 | < 10 | < 10
Cl.NCc1ccc2oc(=O)c(C(=O)Nc3ccccc3)cc2c1 | 9900 | 26 |  |  |  |  | 
CN(C)CCNC(=O)c1cc2cc(Br)cc(Br)c2oc1=O | 3000 (≈ 7180 µM) | 30 |  |  |  |  | 
O=C(Nc1ccccc1O)c1cc2cc(Cl)cc(Br)c2oc1=O | 0.71 (≈ 1.8 µM) | 99 | < 10 | 7 | < 10 | < 10 | < 10
O=C(Nc1ccccc1)c1cc2cc(CN3CCCC3)ccc2oc1=O | 3400 (≈ 9760 µM) | 21 |  |  |  |  | 
O=C(Nc1ccccc1)c1cc2cc(CN3CCOCC3)ccc2oc1=O | 48 (≈ 132 µM) | 18 |  |  |  |  | 
CN(C)CCNC(=O)c1cc2cc(Cl)cc(Cl)c2oc1=O | 2200 (≈ 6680 µM) | 29 |  |  |  |  | 
O=C(Nc1cc(Cl)ccc1O)c1cc2cc(Cl)cc(Br)c2oc1=O | 0.1 (≈ 0.233 µM) | 99 | < 10 | 5 | < 10 | < 10 | < 10
O=C(Nc1ccccc1)c1cc2cc(Cl)cc(Br)c2oc1=O | 0.59 (≈ 1.56 µM) | 90 | < 10 | 16 | < 10 | < 10 | < 10
O=C(O)c1cc(Cl)ccc1NC(=O)c1cc2cc(Cl)cc(Br)c2oc1=O | 36 (≈ 78.8 µM) | 75 |  |  |  |  | 

Next, values leading:

solubility [1] [µg/mL] | inhibition [2] [%] | inhibition [3] [%] | IC50 [4] [µM] | inhibition [5] [%] | inhibition [6] [%] | inhibition [7] [%] | SMILES
2900 (≈ 8280 µM) | 14 |  |  |  |  |  | CCN(CC)Cc1ccc2oc(=O)c(C(=O)Nc3ccccc3)cc2c1
61900 | 23 |  |  |  |  |  | NCCNC(=O)c1cc2cc(Cl)cc(Br)c2oc1=O.O=C(O)C(F)(F)F
1.4 (≈ 3.55 µM) | 90 | < 10 | 34 | < 10 | < 10 | < 10 | O=C(Nc1cccc(O)c1)c1cc2cc(Cl)cc(Br)c2oc1=O
2400 (≈ 6420 µM) | 26 |  |  |  |  |  | CN(C)CCNC(=O)c1cc2cc(Cl)cc(Br)c2oc1=O
500 (≈ 1090 µM) | 14 |  |  |  |  |  | O=C(NCCN1CCOCC1)c1cc2cc(Br)cc(Br)c2oc1=O
1.5 (≈ 3.8 µM) | 90 | < 10 | 41 | < 10 | < 10 | < 10 | O=C(Nc1ccc(O)cc1)c1cc2cc(Cl)cc(Br)c2oc1=O
700 (≈ 1930 µM) | 28 |  |  |  |  |  | O=C(Nc1ccccc1)c1cc2cc(CN3CCCCC3)ccc2oc1=O
52 (≈ 176 µM) | 14 |  |  |  |  |  | O=C(Nc1ccccc1)c1cc2cc(CO)ccc2oc1=O
400 (≈ 962 µM) | 17 |  |  |  |  |  | O=C(NCCN1CCOCC1)c1cc2cc(Cl)cc(Br)c2oc1=O
